In ChEMBL document CHEMBL4732082, “Development of novel benzimidazole-derived neddylation inhibitors for suppressing tumor growth invitro and invivo” (Eur J Med Chem, 2021):
Active and inactive are the calls of the source. The calls are words filed in the database; no cut-off is given here.

Columns and labels:
[1] = target: T1, NEDD8-activating enzyme E1 regulatory subunit (Homo sapiens) (UniProt Q13564); assay: Inhibition of NAE (unknown origin)-mediated neddylation assessed as suppression of cullin1-Nedd8 adduct formation at 25 uM preincubated for 10 mins followed by ATP addition and measured after 30 mins by immunoblot analysis relative to control; details: time 40.0 min
T1 sequence (whole entry): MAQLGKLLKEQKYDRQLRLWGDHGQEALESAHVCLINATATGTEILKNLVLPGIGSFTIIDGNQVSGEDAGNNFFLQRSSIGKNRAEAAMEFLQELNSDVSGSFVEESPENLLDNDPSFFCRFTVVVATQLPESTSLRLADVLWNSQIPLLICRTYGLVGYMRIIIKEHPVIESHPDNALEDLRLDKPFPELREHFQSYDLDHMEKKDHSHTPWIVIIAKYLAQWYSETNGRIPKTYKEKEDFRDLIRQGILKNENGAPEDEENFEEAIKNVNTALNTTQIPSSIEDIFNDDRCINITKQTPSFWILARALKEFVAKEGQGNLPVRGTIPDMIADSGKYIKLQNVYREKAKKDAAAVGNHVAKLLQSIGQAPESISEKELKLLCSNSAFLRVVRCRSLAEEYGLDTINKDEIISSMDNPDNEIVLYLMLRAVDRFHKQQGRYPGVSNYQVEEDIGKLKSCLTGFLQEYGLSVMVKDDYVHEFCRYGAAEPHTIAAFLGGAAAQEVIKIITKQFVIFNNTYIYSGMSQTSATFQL

A549 [2] = assay: Induction of cellular senescence in human A549 cells at 10 uM by SA-beta-gal-staining based assay; assay type: functional, cell-based
A549 [3] = assay: Induction of apoptosis in human A549 cells assessed as necrotic cells at 40 uM after 48 hrs by Annexin V-FITC/PI double staining based flow cytometric analysis (reference value: 1.57%); assay type: functional
[4] = target: T1, NEDD8-activating enzyme E1 regulatory subunit (Homo sapiens); assay: Inhibition of NAE-mediated neddylation in human A549 cells assessed as suppression of cullin1-Nedd8 adduct formation at 12.5 to 25 uM measured after 6 to 12 hrs by Western blot analysis; assay type: cell-based; details: dose 12.5-25 µM, time 6-12 hrs
Outline: (§1)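 A549 cells were treated 6 or 12 h with graded concentrations (4.5–75 μM) against a 0.1% DMSO control. Cells were washed in cold PBS, lysed in RIPA on ice and cleared by centrifugation, and protein was normalized. Cullin-Nedd8 was resolved on non-reducing SDS-PAGE and Wee1/p27 under reducing conditions, then detected by Western blot.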

NCI-H1299 = assay: Antiproliferative activity against human H1299 cells incubated for 48 hrs by CCK-8 assay; assay type: functional, cell-based; details: NCI-H1299, 48 h
Outline: (§2)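 Cells from ATCC, passaged six times, grown in DMEM with 10% FBS and penicillin/streptomycin at 37 °C under 5% CO2. Seeded at 2500 cells/well, cultured overnight, treated 48 h, viability read by CCK-8. Run in triplicate; values are the mean of three experiments.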

A549 [5] = assay: Antitumor activity against human A549 cells xenografted in nude mouse assessed as decrease in tumor weight at 30 mg/kg, ip qd for 5 days on and 2 days off dosing and measured after 24 days post-treatment; assay type: functional, organism-based; details: time 24.0 day
Outline: (§3)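 Female nude mice were inoculated subcutaneously with 2×10^6 A549 cells in 0.1 mL PBS. At tumor volume 70–100 mm³, mice were randomized into 5 groups of 6. Dosing was ip or oral gavage, once daily on a 5-days-on/2-days-off schedule, with 10% 2-hydroxypropyl-β-cyclodextrin/water as vehicle control. Body weight and tumor volume were measured every two days; tumors were weighed at sacrifice. Significance by two-tailed Student's t-test.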

A549 [6] = assay: Induction of apoptosis in human A549 cells assessed as necrotic cells at 10 uM after 48 hrs by Annexin V-FITC/PI double staining based flow cytometric analysis (reference value: 1.57%); assay type: functional
A549 [7] = assay: Induction of apoptosis in human A549 cells assessed as necrotic cells at 20 uM after 48 hrs by Annexin V-FITC/PI double staining based flow cytometric analysis (reference value: 1.57%); assay type: functional
A549 [8] = assay: Induction of apoptosis in human A549 cells assessed as live cells at 20 uM after 48 hrs by Annexin V-FITC/PI double staining based flow cytometric analysis (reference value: 91.8%); assay type: functional
A549 [9] = assay: Induction of apoptosis in human A549 cells assessed as increase in PARP cleavage at 12.5 uM by Western blot analysis; assay type: functional, cell-based
[10] = target: T1, NEDD8-activating enzyme E1 regulatory subunit (Homo sapiens); assay: Inhibition of NAE-mediated neddylation in human A549 cells assessed as suppression of cullin5-Nedd8 adduct formation at 12.5 to 25 uM measured after 6 to 12 hrs by Western blot analysis; assay type: cell-based; details: dose 12.5-25 µM, time 6-12 hrs; outline: as §1
[11] = Toxicity in nude mouse assessed as effect on body weight at 30 mg/kg, qd after 24 days; assay type: organism-based; details: in vivo, 576 h, time 24 day; outline: as §3
A549 [12] = assay: Induction of apoptosis in human A549 cells assessed as early apoptotic cells at 20 uM after 48 hrs by Annexin V-FITC/PI double staining based flow cytometric analysis (reference value: 2.04%); assay type: functional
A549 [13] = assay: Antitumor activity against human A549 cells xenografted in nude mouse assessed as inhibition of tumor growth at 60 mg/kg, po qd for 5 days on and 2 days off dosing and measured after 24 days post-treatment; assay type: functional, organism-based; details: time 24.0 day; outline: as §3
A549 [14] = assay: Induction of apoptosis in human A549 cells assessed as live cells at 40 uM after 48 hrs by Annexin V-FITC/PI double staining based flow cytometric analysis (reference value: 91.8%); assay type: functional
[15] = target: T1, NEDD8-activating enzyme E1 regulatory subunit (Homo sapiens); assay: Inhibition of NAE-mediated neddylation in human A549 cells assessed as suppression of cullin4a-Nedd8 adduct formation at 12.5 to 25 uM measured after 6 to 12 hrs by Western blot analysis; assay type: cell-based; details: dose 12.5-25 µM, time 6-12 hrs; outline: as §1
A549 [16] = assay: Induction of p27 accumulation in human A549 cells at 50 uM incubated for 6 to 12 hrs by Western blot analysis; assay type: functional, cell-based; details: time 6-12 hrs; outline: as §1
A549 [17] = assay: Induction of apoptosis in human A549 cells assessed as late apoptotic cells at 40 uM after 48 hrs by Annexin V-FITC/PI double staining based flow cytometric analysis (reference value: 4.62%); assay type: functional
A549 [18] = assay: Antiproliferative activity against human A549 cells incubated for 48 hrs by CCK-8 assay; assay type: functional, cell-based; details: A549, 48 h; outline: as §2
A549 [19] = assay: Induction of apoptosis in human A549 cells assessed as early apoptotic cells at 40 uM after 48 hrs by Annexin V-FITC/PI double staining based flow cytometric analysis (reference value: 2.04%); assay type: functional
A549 [20] = assay: Antitumor activity against human A549 cells xenografted in nude mouse assessed as decrease in tumor volume at 30 mg/kg, ip qd for 5 days on and 2 days off dosing and measured after 24 days post-treatment; assay type: functional, organism-based; details: time 24.0 day; outline: as §3
A549 [21] = assay: Induction of apoptosis in human A549 cells assessed as increase in ratio of early and late apoptotic cells at 10 to 40 uM after 48 hrs by Annexin V-FITC/PI double staining based flow cytometric analysis (reference value: 2.6%); assay type: functional; details: dose 10-40 µM
BEAS-2B = assay: Cytotoxicity against human BEAS-2B cells incubated for 48 hrs by CCK-8 assay; assay type: cell-based; outline: as §2
A549 [22] = assay: Induction of apoptosis in human A549 cells assessed as live cells at 10 uM after 48 hrs by Annexin V-FITC/PI double staining based flow cytometric analysis (reference value: 91.8%); assay type: functional

- inhibition [1]: 86.4%
- inhibition [4]: Active
- IC50 (NCI-H1299): 21.8 µM
- inhibition [10]: Active
- inhibition [15]: Active
- IC50 (A549 [18]): 20.4 µM
Compound: CCOc1nc2cccc(C(=O)NCCc3ccc(Cl)cc3Cl)c2n1Cc1ccc(-c2ccccc2-c2nnn[nH]2)cc1
- Activity (A549 [2]): Active
- Activity (A549 [3]): 1.02%
- Activity (A549 [5]): Active
- Activity (A549 [6]): 1.57%
- Activity (A549 [7]): 1.91%
- Activity (A549 [8]): 72.6%
- Activity (A549 [9]): Active
- Activity [11]: Non-Toxic
- Activity (A549 [12]): 18.6%
- Activity (A549 [13]): Active
- Activity (A549 [14]): 63.2%
- Activity (A549 [16]): Active
- Activity (A549 [17]): 3.71%
- Activity (A549 [19]): 32.1%
- Activity (A549 [20]): Active
- Activity (A549 [21]): 35.81%
- IC50 (BEAS-2B): 79.4 µM
- Activity (A549 [22]): 91.8%
